Data taken from ChEMBL document CHEMBL1147734, “Synthesis, chiral resolution, and enantiopharmacology of a potent 2,3-benzodiazepine derivative as noncompetitive AMPA receptor antagonist” (J Med Chem, 2006).
Activity calls are given as the source filed them. The rule behind the calls is not given here.

Key:
[1] = target: T1, Glutamate receptor ionotropic, AMPA (Rattus norvegicus, UniProt P19490+P19491+P19492+P19493); test: Displacement of [3H]AMPA from AMPA receptor in rat cerebral cortex synaptic membranes; assay type: cell membranes, Membrane
How it was run: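 Rat cerebral cortex synaptic membranes with 5 nM [3H]AMPA, following an earlier published method.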

[2] = target: T1, Glutamate receptor ionotropic, AMPA; test: Inhibition of kainate induced [45Ca]2+ uptake in rat cerebellar granule cells expressing AMPA receptor; assay type: functional
How it was run: (§1)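 Primary rat cerebellar granule neurons preincubated 30 min with compound in BSS (HEPES, pH 7.3). Then exposed at room temperature for 10 min to 100 µM kainate with 10 µM glycine, 0.5 mM DTT and 0.5 µCi 45Ca2+. Washed in ice-cold BSS containing 5 mM EGTA, lysed in Triton X-100, radioactivity counted.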

Glutamate NMDA receptor = test: Displacement of [3H]glycine from Gly/NMDA receptor in rat cerebral cortex synaptic membranes; assay type: cell membranes, Membrane
How it was run: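 Rat cortical synaptic membranes with 8 nM [3H]glycine as ligand, following an earlier published method.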

[3] = target: Glutamate NMDA receptor (Rattus norvegicus) (UniProt P35439+Q00959+Q00960+Q00961+Q62645+Q8VHN2+Q9R1M7); test: Displacement of [3H](+)-MK-801 from rat cortical NMDA ion channel complex at 100 uM; assay type: protein-complex assay
How it was run: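 Rat cortical membranes washed in 5 mM Tris-HCl pH 7.4 with 0.08% Triton X-100, then pelleted and resuspended through four more cycles. Incubated 120 min at room temperature with 2.5 nM [3H]-(+)-MK-801, glutamic acid and glycine, with or without compound. Bound ligand separated on polyethylenimine-soaked GF/C filters. Nonspecific binding defined with phencyclidine.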

[4] = target: Glutamate receptor ionotropic, AMPA (Rattus norvegicus) (UniProt P19491+P19492+P19493+P19490); test: Inhibition of kainate induced [45Ca]2+ uptake in rat cerebellar granule cells expressing AMPA receptor at 32 uM; assay type: functional; how it was run: as §1
[5] = target: T1, Glutamate receptor ionotropic, AMPA; test: Displacement of [3H]CP-526427 from non competitive […] or benzodiazepine binding site of AMPA receptor from rat forebrain
How it was run: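 Adult male Sprague-Dawley rat forebrain membranes (P2 fraction, lysed in Tris acetate) diluted to 0.5 mg protein/mL in 50 mM Tris-HCl pH 7.4. Compound dilution series plus 3 nM [3H]CP-526,427, incubated 20 min at 30 °C, then filtered and counted by scintillation. Nonspecific binding taken with 10 µM unlabeled CP-526,427 or CP-465,022.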

Mus musculus [6] = species on record: Mus musculus; test: Effect on locomotor activity assessed by rotarod test in DBA/2 mice; assay type: functional
How it was run: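 Rotarod locomotor deficit in DBA/2 mice after ip dosing across 3.3-200 µmol/kg. TD50 by Litchfield-Wilcoxon with 95% confidence limits, at least 32 animals per value.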

Mus musculus [7] = species on record: Mus musculus; test: Ratio of TD50 over ED50 (clonic phase of audiogenic seizures) in DBA/2 mice; assay type: functional
How it was run: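 Protective index: rotarod TD50 divided by clonic-phase audiogenic ED50, both from ip-dosed DBA/2 mice fitted by Litchfield-Wilcoxon.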

Mus musculus [8] = test: Effect on clonic phase of audiogenic seizures in DBA/2 mice after 30 min at 3.3-200 umol/kg, ip; assay type: functional; details: DBA/2, ip, 0.5 h
How it was run: (§2)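 DBA/2 mice, 8-12 g, 22-25 days old, either sex, 10 per group. Dosed ip, vehicle or 3.3-200 µmol/kg, then sound stimulus 30 min later; latency and incidence of each seizure phase scored. ED50 by Litchfield-Wilcoxon, 95% confidence limits, at least 32 animals per value.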

Mus musculus [9] = test: Effect on tonic phase of audiogenic seizures in DBA/2 mice after 30 min at 3.3-200 umol/kg, ip; assay type: functional; details: DBA/2, ip, 0.5 h; how it was run: as §2

Row | IC50 [1] [µM] | IC50 [2] [µM] | IC50 (Glutamate NMDA receptor) [µM] | inhibition [3] [%] | inhibition [4] | IC50 [5] [µM] | SMILES | TD50 (Mus musculus [6]) [µM/kg] | Ratio TD50/ED50 (Mus musculus [7]) | ED50 (Mus musculus [8]) [µmol/kg] | ED50 (Mus musculus [9]) [µmol/kg]
1 | > 100 | 12 | > 100 | 33 | 94% | > 10 | CC1C(=O)NN=C(c2ccc(N)cc2)c2cc3c(cc21)OCO3 (racemic) | 48.5 | 2.4 | 20.2 | 8.3
2 | – | 6 | – | – | – | 3.27 | C[C@@H]1C(=O)NN=C(c2ccc(N)cc2)c2cc3c(cc21)OCO3 | 34.2 | 3.1 | 11 | 1.74
3 | – | – | – | – | inactive | > 10 | C[C@H]1C(=O)NN=C(c2ccc(N)cc2)c2cc3c(cc21)OCO3 | >100 | >1.1 | 88.4 | 7.36
